Measurements: ChEMBL document CHEMBL3271979, “Inhibition of solid tumors by nitrosoureas. 1. Lewis lung carcinoma” (1977)
The source made the active and inactive calls. No cut-off for these calls is given here.

Experiments:
L1210 = experiment: Antitumor activity against mouse L1210 cells allografted in ip dosed mouse assessed as disease cure administered as single dose; format: functional, organism-based
[1] = Antitumor activity against mouse early Lewis lung carcinoma allografted in ip dosed BDF1 mouse assessed as disease cure administered as single dose on 1 or 2 days post-tumor implantation measured for 80 days post-drug treatment; format: functional
In short: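 BDF1 mice implanted sc by trocar with ~40 mg Lewis lung fragments from sterile donor tumors. A single ip dose was given on day 1 or 2 after implant, in water or saline vehicle. Cures were scored in animals observed for at least 80 days after treatment. Drug-toxicity controls were matched non-tumor-bearing mice monitored for body weight and deaths.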

[2] = Antitumor activity against mouse advanced Lewis lung carcinoma allografted in BDF1 mouse assessed as increase in host life span at 18 mg/kg, ip administered as single dose on 7th day post-tumor implantation; format: functional; settings: route intraperitoneal
In short: (§1)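 BDF1 mice (C57Blk/6 × DBA/2) implanted sc by trocar with about 40 mg Lewis lung tumor fragments from bacteriologically sterile donors. Advanced-disease groups held tumors of about 400 mg by day 6-7, sized by caliper (w = ab²/2). Single ip injection on day 7, in water or saline vehicle, at or below the LD10 in normal mice. Tumors measured at least twice weekly.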

Mus musculus [3] = experiment: Antitumor activity against mouse advanced Lewis lung carcinoma allografted in BDF1 mouse assessed as complete regression of established tumor at 12 mg/kg, ip administered as single dose on 7th day post-tumor implantation; format: functional, organism-based; set-up: dose 12 mg/kg
In short: (§2)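 BDF1 mice (C57Blk/6 × DBA/2) implanted sc by trocar with Lewis lung tumor fragments of about 40 mg, taken only from bacteriologically sterile donor tumors. Mice bearing tumors of about 400 mg (day 6-7) were selected. Each received a single ip dose on day 7, at or below the LD10 in normal mice. Groups were of 10 mice. Tumor weight was taken from calipers as w = ab²/2, measured at least twice weekly. Matched non-tumor mice served as toxicity controls.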

Mus musculus [4] = experiment: Antitumor activity against mouse advanced Lewis lung carcinoma allografted in BDF1 mouse assessed as disease cure at 18 mg/kg, ip administered as single dose on 7th day post-tumor implantation measured for 80 days post-drug treatment; format: functional, organism-based; set-up: dose 18 mg/kg; in short: as §2
Mus musculus [5] = experiment: Antitumor activity against mouse advanced Lewis lung carcinoma allografted in ip dosed BDF1 mouse assessed as complete regression of established tumor administered as single dose on day 6 or 7 post-tumor implantation; format: functional, organism-based; in short: as §2
[6] = Antitumor activity against mouse advanced Lewis lung carcinoma allografted in BDF1 mouse assessed as increase in host life span at 12 mg/kg, ip administered as single dose on 7th day post-tumor implantation; format: functional; settings: route intraperitoneal; in short: as §1
Mus musculus [7] = experiment: Antitumor activity against mouse advanced Lewis lung carcinoma allografted in BDF1 mouse assessed as complete regression of established tumor at 18 mg/kg, ip administered as single dose on 7th day post-tumor implantation; format: functional, organism-based; set-up: dose 18 mg/kg; in short: as §2
[8] = Antitumor activity against mouse advanced Lewis lung carcinoma allografted in ip dosed BDF1 mouse assessed as increase in host lifespan administered as single dose on day 6 or 7 post-tumor implantation; format: functional
In short: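 Advanced Lewis lung model: about 40 mg fragments implanted sc by trocar into BDF1 mice, and mice with tumors of about 400 mg (day 6-7) selected. Tumor weight from calipers, w = ab²/2. Agent given as one ip dose in distilled water or physiological saline. Nontumor-bearing mice received matching doses as toxicity controls.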

Mus musculus [9] = experiment: Antitumor activity against mouse advanced Lewis lung carcinoma allografted in ip dosed BDF1 mouse assessed as disease cure administered as single dose on day 6 or 7 post-tumor implantation; format: functional, organism-based; in short: as §2
Mus musculus [10] = experiment: Antitumor activity against mouse advanced Lewis lung carcinoma allografted in BDF1 mouse assessed as disease cure at 12 mg/kg, ip administered as single dose on 7th day post-tumor implantation measured for 80 days post-drug treatment; format: functional, organism-based; set-up: dose 12 mg/kg; in short: as §2
[11] = Antitumor activity against mouse early Lewis lung carcinoma allografted in BDF1 mouse assessed as increase in host life span at 13 mg/kg, ip administered as single dose on 1 or 2 days post-tumor implantation; format: functional; settings: route intraperitoneal
In short: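 Early disease: BDF1 mice carrying sc trocar implants of about 40 mg Lewis lung fragments. One ip dose given on day 1 or 2 after implant, in distilled water or saline, at ≤0.5 ml. Endpoints were % increase in life-span of dying animals and delay in days for the primary tumor to reach 1 g. Untreated controls served as reference.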

[12] = Antitumor activity against mouse early Lewis lung carcinoma allografted in BDF1 mouse assessed as increase in host life span at 20 mg/kg, ip administered as single dose on 1 or 2 days post-tumor implantation; format: functional; settings: route intraperitoneal
In short: (§3)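 BDF1 mice (C57Blk/6 × DBA/2) implanted sc by trocar with ~40 mg Lewis lung tumor fragments from bacteriologically sterile donor tumors. Single ip dose on day 1 or 2, as a solution or suspension in water (CMC or gum acacia) or saline (HPC or Tween 80). Read-out is […]. Same-dose toxicity controls were run in nontumor-bearing mice.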

[13] = Ratio of ED50 for antitumor activity against mouse L1210 cells allografted in ip dosed mouse to LD10 for mouse
[14] = Antitumor activity against mouse early Lewis lung carcinoma allografted in BDF1 mouse assessed as time delay in tumor growth at 13 mg/kg, ip administered as single dose on 1 or 2 days post-tumor implantation; format: functional; settings: route intraperitoneal
In short: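 Sc trocar implants of about 40 mg Lewis lung fragments in BDF1 mice. A single ip injection was given on day 1 or 2, in water or physiological saline, at ≤0.5 ml. Tumor size came from caliper length and width as w = ab²/2, measured at least twice weekly. Growth delay is the extra days taken to reach 1 g, compared with untreated controls.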

[15] = Antitumor activity against mouse advanced Lewis lung carcinoma allografted in BDF1 mouse assessed as increase in host life span at 20 mg/kg, ip administered as single dose on 7th day post-tumor implantation; format: functional; settings: route intraperitoneal; in short: as §1
Mus musculus [16] = experiment: Antitumor activity against mouse advanced Lewis lung carcinoma allografted in BDF1 mouse assessed as disease cure at 20 mg/kg, ip administered as single dose on 7th day post-tumor implantation measured for 80 days post-drug treatment; format: functional, organism-based; set-up: dose 20 mg/kg; in short: as §2
[17] = Antitumor activity against mouse advanced Lewis lung carcinoma allografted in BDF1 mouse assessed as increase in host life span at 30 mg/kg, ip administered as single dose on 7th day post-tumor implantation; format: functional; settings: route intraperitoneal; in short: as §1
Mus musculus [18] = experiment: Antitumor activity against mouse advanced Lewis lung carcinoma allografted in BDF1 mouse assessed as disease cure at 30 mg/kg, ip administered as single dose on 7th day post-tumor implantation measured for 80 days post-drug treatment; format: functional, organism-based; set-up: dose 30 mg/kg; in short: as §2
Mus musculus [19] = experiment: Antitumor activity against mouse advanced Lewis lung carcinoma allografted in BDF1 mouse assessed as complete regression of established tumor at 37 mg/kg, ip administered as single dose on 7th day post-tumor implantation; format: functional, organism-based; set-up: dose 37 mg/kg; in short: as §2
Mus musculus [20] = experiment: Antitumor activity against mouse advanced Lewis lung carcinoma allografted in BDF1 mouse assessed as disease cure at 25 mg/kg, ip administered as single dose on 7th day post-tumor implantation measured for 80 days post-drug treatment; format: functional, organism-based; set-up: dose 25 mg/kg; in short: as §2
[21] = Antitumor activity against mouse early Lewis lung carcinoma allografted in BDF1 mouse assessed as time delay in tumor growth at 26 mg/kg, ip administered as single dose on 1 or 2 days post-tumor implantation; format: functional; settings: route intraperitoneal
In short: (§4)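 BDF1 mice (C57Blk/6 × DBA/2) implanted sc by trocar with ~40 mg Lewis lung tumor fragments from bacteriologically sterile donors. A single ip dose was given on day 1 or 2, as a solution or suspension in water or saline with suspending agent, at ≤0.5 ml. Tumors were measured by caliper at least twice weekly, with weight = ab²/2. Delay was taken as the days for the tumor to reach 1 g.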

[22] = Antitumor activity against mouse early Lewis lung carcinoma allografted in BDF1 mouse assessed as time delay in tumor growth at 40 mg/kg, ip administered as single dose on 1 or 2 days post-tumor implantation; format: functional; settings: route intraperitoneal; in short: as §4
[23] = Antitumor activity against mouse advanced Lewis lung carcinoma allografted in BDF1 mouse assessed as increase in host life span at 25 mg/kg, ip administered as single dose on 7th day post-tumor implantation; format: functional; settings: route intraperitoneal; in short: as §1
[24] = Antitumor activity against mouse early Lewis lung carcinoma allografted in BDF1 mouse assessed as time delay in tumor growth at 60 mg/kg, ip administered as single dose on 1 or 2 days post-tumor implantation; format: functional; settings: route intraperitoneal; in short: as §4
[25] = Antitumor activity against mouse early Lewis lung carcinoma allografted in BDF1 mouse assessed as increase in host life span at 60 mg/kg, ip administered as single dose on 1 or 2 days post-tumor implantation; format: functional; settings: route intraperitoneal; in short: as §3
Mus musculus [26] = experiment: Antitumor activity against mouse advanced Lewis lung carcinoma allografted in BDF1 mouse assessed as complete regression of established tumor at 25 mg/kg, ip administered as single dose on 7th day post-tumor implantation; format: functional, organism-based; set-up: dose 25 mg/kg; in short: as §2
[27] = Antitumor activity against mouse advanced Lewis lung carcinoma allografted in BDF1 mouse assessed as increase in host life span at 16 mg/kg, ip administered as single dose on 7th day post-tumor implantation; format: functional; settings: route intraperitoneal; in short: as §1
[28] = Antitumor activity against mouse advanced Lewis lung carcinoma allografted in BDF1 mouse assessed as increase in host life span at 37 mg/kg, ip administered as single dose on 7th day post-tumor implantation; format: functional; settings: route intraperitoneal; in short: as §1
[29] = Antitumor activity against mouse early Lewis lung carcinoma allografted in BDF1 mouse assessed as increase in host life span at 26 mg/kg, ip administered as single dose on 1 or 2 days post-tumor implantation; format: functional; settings: route intraperitoneal; in short: as §3
[30] = Antitumor activity against mouse early Lewis lung carcinoma allografted in BDF1 mouse assessed as increase in host life span at 40 mg/kg, ip administered as single dose on 1 or 2 days post-tumor implantation; format: functional; settings: route intraperitoneal; in short: as §3
Mus musculus [31] = experiment: Antitumor activity against mouse advanced Lewis lung carcinoma allografted in BDF1 mouse assessed as disease cure at 37 mg/kg, ip administered as single dose on 7th day post-tumor implantation measured for 80 days post-drug treatment; format: functional, organism-based; set-up: dose 37 mg/kg; in short: as §2
Mus musculus [32] = experiment: Antitumor activity against mouse advanced Lewis lung carcinoma allografted in BDF1 mouse assessed as disease cure at 16 mg/kg, ip administered as single dose on 7th day post-tumor implantation measured for 80 days post-drug treatment; format: functional, organism-based; set-up: dose 16 mg/kg; in short: as §2
Mus musculus [33] = experiment: Antitumor activity against mouse advanced Lewis lung carcinoma allografted in BDF1 mouse assessed as complete regression of established tumor at 16 mg/kg, ip administered as single dose on 7th day post-tumor implantation; format: functional, organism-based; set-up: dose 16 mg/kg; in short: as §2

SMILES: CC(=O)OC[C@H]1CC[C@H](NC(=O)N(CCCl)N=O)CC1
- Activity (L1210): inactive
- Activity [1]: 10%
- ILS at 18 mg/kg [2]: 65%
- inhibition (Mus musculus [3]): inactive
- Activity (Mus musculus [4]): inactive
- inhibition (Mus musculus [5]): inactive
- ILS at 12 mg/kg [6]: 26%
- inhibition (Mus musculus [7]): inactive
- ILS [8]: >25%
- Activity (Mus musculus [9]): inactive
- Activity (Mus musculus [10]): inactive

SMILES: O=NN(CCCl)C(=O)N[C@H]1CC[C@@H](C(=O)O)CC1
- ILS at 13 mg/kg [11]: 35%
- Activity [1]: >50%
- ILS at 20 mg/kg [12]: 0%
- inhibition (Mus musculus [5]): Active
- Ratio [13]: 0.6
- Time [14]: 23 days
- ILS at 20 mg/kg [15]: 90%
- Activity (Mus musculus [16]): inactive
- Activity (Mus musculus [9]): inactive
- ILS at 30 mg/kg [17]: 79%
- Activity (Mus musculus [18]): inactive

SMILES: CO[C@H]1CC[C@H](NC(=O)N(CCCl)N=O)CC1
- inhibition (Mus musculus [19]): inactive
- Activity (Mus musculus [20]): inactive
- Time [21]: 0 days
- Time [22]: 2 days
- ILS at 25 mg/kg [23]: 29%
- Time [24]: 9.5 days
- ILS at 60 mg/kg [25]: 18%
- inhibition (Mus musculus [26]): inactive
- ILS at 16 mg/kg [27]: 20%
- ILS at 37 mg/kg [28]: 29%
- inhibition (Mus musculus [5]): inactive
- ILS at 26 mg/kg [29]: 18%
- ILS [8]: >25%
- ILS at 40 mg/kg [30]: 0%
- Activity (Mus musculus [9]): inactive
- Activity (Mus musculus [31]): inactive
- Activity (Mus musculus [32]): inactive
- inhibition (Mus musculus [33]): inactive
